Source: ChEMBL document CHEMBL4715924, “Virtual Screening Approach to Identifying a Novel and Tractable Series of Pseudomonas aeruginosa Elastase Inhibitors” (ACS Med Chem Lett, 2021)

What was measured:
[1] = Inhibition of Pseudomonas aeruginosa LasB using Abz-Ala-Gly-Leu-Ala-p-Nitro-Benzyl-Amide as substrate measured for every 60 sec for 30 mins by UV-fluorescence based assay
Summary of the method: (§1)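 Purified LasB enzyme in a fluorometric inhibition assay adapted from a published method. Compounds were screened at a single concentration of 30 μM (follow-ups in duplicate), and selected compounds were retested over 0.4–200 μM in dose–response. A modified version added 0.01% Triton X-100 to the assay buffer.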

[2] = test system: Pseudomonas aeruginosa PAO1; assay: Inhibition of Pseudomonas aeruginosa PAO1 LasB using ECR as substrate assessed as reduction in elastin hydrolysis at 50 uM incubated for 16 hrs by congo-red dye based spectrophotometry relative to control
Summary of the method: (§2)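 The enzyme source was LasB secreted into P. aeruginosa culture supernatant, with elastin congo-red as substrate. Elastin degradation releases congo-red dye into the supernatant, which is quantified spectrophotometrically.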

[3] = test system: Pseudomonas aeruginosa PAO1; assay: Inhibition of Pseudomonas aeruginosa PAO1 LasB using ECR as substrate assessed as reduction in elastin hydrolysis at 25 uM incubated for 16 hrs by congo-red dye based spectrophotometry relative to control; summary of the method: as §2
[4] = target: T1, Angiotensin-converting enzyme (Oryctolagus cuniculus, UniProt P12822); assay: Inhibition of rabbit ACE using Abz-FRK(DNP)-P as substrate measured for every 30 sec for 5 mins by UV-fluorescence based assay
T1 sequence (P12822 whole entry): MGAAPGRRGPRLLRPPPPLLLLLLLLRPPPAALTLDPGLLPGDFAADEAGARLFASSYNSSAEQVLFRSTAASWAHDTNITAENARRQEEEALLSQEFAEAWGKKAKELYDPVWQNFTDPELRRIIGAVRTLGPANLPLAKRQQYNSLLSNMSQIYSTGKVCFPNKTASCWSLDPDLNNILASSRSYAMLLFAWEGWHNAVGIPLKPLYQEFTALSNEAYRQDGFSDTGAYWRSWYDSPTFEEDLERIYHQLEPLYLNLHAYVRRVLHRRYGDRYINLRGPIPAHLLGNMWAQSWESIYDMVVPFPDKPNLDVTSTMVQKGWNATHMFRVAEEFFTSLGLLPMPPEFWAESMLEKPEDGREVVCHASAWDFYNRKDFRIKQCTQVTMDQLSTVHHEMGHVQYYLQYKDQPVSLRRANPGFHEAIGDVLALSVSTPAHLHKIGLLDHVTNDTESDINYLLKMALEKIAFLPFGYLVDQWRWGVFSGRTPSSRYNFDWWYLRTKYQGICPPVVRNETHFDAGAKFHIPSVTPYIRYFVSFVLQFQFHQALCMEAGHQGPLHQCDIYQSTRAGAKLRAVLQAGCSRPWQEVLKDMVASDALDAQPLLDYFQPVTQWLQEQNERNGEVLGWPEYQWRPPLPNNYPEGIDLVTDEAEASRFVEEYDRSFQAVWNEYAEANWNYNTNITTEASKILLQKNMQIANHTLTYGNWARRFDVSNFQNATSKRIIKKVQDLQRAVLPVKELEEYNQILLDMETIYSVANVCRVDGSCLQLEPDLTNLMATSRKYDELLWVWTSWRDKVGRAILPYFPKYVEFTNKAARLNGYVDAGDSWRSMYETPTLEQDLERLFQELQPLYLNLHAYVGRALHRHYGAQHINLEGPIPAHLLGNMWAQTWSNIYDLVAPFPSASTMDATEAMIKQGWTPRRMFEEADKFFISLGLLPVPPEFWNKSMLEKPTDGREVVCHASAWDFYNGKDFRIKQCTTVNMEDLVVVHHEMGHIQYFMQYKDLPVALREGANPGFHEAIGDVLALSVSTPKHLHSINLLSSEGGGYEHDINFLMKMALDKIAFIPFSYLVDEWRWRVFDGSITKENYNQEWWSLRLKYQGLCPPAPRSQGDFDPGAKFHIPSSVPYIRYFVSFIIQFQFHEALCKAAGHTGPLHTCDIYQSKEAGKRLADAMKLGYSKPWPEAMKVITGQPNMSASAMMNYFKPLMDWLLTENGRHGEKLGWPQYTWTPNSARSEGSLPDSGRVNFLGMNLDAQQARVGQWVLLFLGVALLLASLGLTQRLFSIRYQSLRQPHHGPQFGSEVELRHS

[5] = target: T2, Interstitial collagenase (Homo sapiens, UniProt P03956); assay: Inhibition of human MMP1
T2 sequence (P03956 whole entry): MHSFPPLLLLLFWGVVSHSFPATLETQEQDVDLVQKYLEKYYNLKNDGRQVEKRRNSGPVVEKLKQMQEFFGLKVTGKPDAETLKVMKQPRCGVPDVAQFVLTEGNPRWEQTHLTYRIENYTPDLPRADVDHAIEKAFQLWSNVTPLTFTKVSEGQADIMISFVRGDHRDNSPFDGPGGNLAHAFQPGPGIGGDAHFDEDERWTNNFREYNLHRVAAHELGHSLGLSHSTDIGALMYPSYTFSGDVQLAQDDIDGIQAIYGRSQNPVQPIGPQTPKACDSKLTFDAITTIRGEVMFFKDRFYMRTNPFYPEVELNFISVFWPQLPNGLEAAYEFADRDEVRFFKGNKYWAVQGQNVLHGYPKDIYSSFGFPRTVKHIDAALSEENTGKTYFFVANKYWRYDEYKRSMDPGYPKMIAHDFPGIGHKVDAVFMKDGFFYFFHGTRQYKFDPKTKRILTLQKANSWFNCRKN

[6] = target: Collagenase 3 (Homo sapiens, UniProt P45452); assay: Inhibition of human MMP13
[7] = target: 72 kDa type IV collagenase (Homo sapiens, UniProt P08253); assay: Inhibition of human MMP2
[8] = test system: ACE (off-target) relative to Pseudomonas aeruginosa PAO1 LasB; assay: Selectivity index, ratio of Ki for rabbit ACE to Ki for Pseudomonas aeruginosa PAO1 LasB; format: toxicity; settings: read-out: Ratio Ki
[9] = Inhibition of Pseudomonas aeruginosa LasB using Abz-Ala-Gly-Leu-Ala-p-Nitro-Benzyl-Amide as substrate by micro-titer based fluorimetric assay; summary of the method: as §1

Chain of 72 kDa type IV collagenase (P08253 whole entry): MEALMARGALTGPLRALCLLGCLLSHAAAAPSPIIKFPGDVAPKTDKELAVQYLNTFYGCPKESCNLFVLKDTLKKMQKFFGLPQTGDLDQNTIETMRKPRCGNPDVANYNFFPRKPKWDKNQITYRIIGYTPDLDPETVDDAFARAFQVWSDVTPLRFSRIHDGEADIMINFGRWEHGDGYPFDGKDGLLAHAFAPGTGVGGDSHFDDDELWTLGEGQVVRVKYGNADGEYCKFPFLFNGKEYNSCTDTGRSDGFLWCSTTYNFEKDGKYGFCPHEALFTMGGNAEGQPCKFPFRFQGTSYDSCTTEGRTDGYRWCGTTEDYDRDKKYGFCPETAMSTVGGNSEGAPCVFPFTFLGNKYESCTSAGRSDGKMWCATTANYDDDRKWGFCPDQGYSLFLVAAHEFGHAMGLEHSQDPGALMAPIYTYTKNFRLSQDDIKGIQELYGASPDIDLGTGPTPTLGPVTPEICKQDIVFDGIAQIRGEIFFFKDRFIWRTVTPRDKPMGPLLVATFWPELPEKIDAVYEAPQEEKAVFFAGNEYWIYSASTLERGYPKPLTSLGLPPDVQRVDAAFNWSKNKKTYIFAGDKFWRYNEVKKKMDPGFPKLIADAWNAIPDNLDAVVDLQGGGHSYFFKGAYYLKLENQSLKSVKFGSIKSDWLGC

| Ki [1] [µM] | inhibition [2] [%] | inhibition [3] [%] | Ki [4] [µM] | IC50 [5] [µM] | IC50 [6] [µM] | IC50 [7] [µM] | Ki [9] [µM] | SMILES | selectivity ratio [8] |
| --- | --- | --- | --- | --- | --- | --- | --- | --- | --- |
| 0.62 | 57 | 47 | > 57 | – | – | – | – | O=C(O)CC1(C(=O)NCc2cc3ccccc3s2)Cc2ccccc2C1 | – |
| 13.6 | 18 | 11 | > 57 | – | – | – | – | O=C(O)CC1(C(=O)NCCc2nc3ccccc3[nH]2)Cc2ccccc2C1 | – |
| 10.5 | 21 | 11 | > 57 | – | – | – | – | O=C(O)CC1(C(=O)NCCc2nc3ccccc3s2)Cc2ccccc2C1 | – |
| 0.16 | 79 | 69 | > 57 | > 10 | > 10 | > 10 | – | O=C(O)CC1(C(=O)NCc2nc3ccccc3s2)Cc2ccccc2C1 | > 356 |
| 12.5 | 32 | 21 | 18 | – | – | – | – | Cn1c(CNC(=O)C2(CC(=O)O)Cc3ccccc3C2)nc2ccccc21 | – |
| 21.5 | 20 | 11 | > 57 | – | – | – | – | O=C(O)CC1(C(=O)NCc2nc3ccccc3[nH]2)Cc2ccccc2C1 | – |
| 4.85 | 28 | 18 | 40.6 | – | – | – | – | O=C(O)CC1(C(=O)NCCc2cc3ccccc3s2)Cc2ccccc2C1 | – |
| 4.34 | 25 | 18 | > 57 | – | – | – | – | O=C(O)CC1(C(=O)NCCc2cc3ccccc3[nH]2)Cc2ccccc2C1 | – |
| 1.75 | 54 | 43 | > 57 | – | – | – | – | O=C(O)CC1(C(=O)NCc2ccccc2)Cc2ccccc2C1 | – |
| 1.4 | 54 | 45 | > 57 | – | – | – | – | O=C(O)CC1(C(=O)NCc2cc3ccccc3o2)Cc2ccccc2C1 | – |
| 1.08 | 49 | 35 | > 57 | – | – | – | – | O=C(O)CC1(C(=O)NCc2cc3ccccc3[nH]2)Cc2ccccc2C1 | – |
| 0.12 | 76 | 68 | > 57 | > 10 | > 10 | > 10 | – | O=C(O)CC1(C(=O)NCc2nc(-c3ccccc3)cs2)Cc2ccccc2C1 | > 356 |
| 5.66 | 25 | 16 | > 57 | – | – | – | – | O=C(O)CC1(C(=O)NCCc2cc3ccccc3o2)Cc2ccccc2C1 | – |
| 1.9 | 51 | 41 | 31.3 | – | – | – | – | O=C(O)CC1(C(=O)NCc2coc3ccccc23)Cc2ccccc2C1 | – |
| 0.69 | 60 | 51 | > 57 | – | – | – | – | Cn1c(CNC(=O)C2(CC(=O)O)Cc3ccccc3C2)cc2ccccc21 | – |
| 0.61 | 63 | – | > 57 | – | – | – | – | O=C(O)CC1(C(=O)NCc2ccc3ccccc3n2)Cc2ccccc2C1 | – |
| 1.19 | 54 | 42 | > 57 | – | – | – | – | O=C(O)CC1(C(=O)NCc2ncc(-c3ccccc3)s2)Cc2ccccc2C1 | – |
| 3.54 | 35 | 23 | > 57 | – | – | – | – | O=C(O)CC1(C(=O)NCc2c[nH]c3ccccc23)Cc2ccccc2C1 | – |

Further lines, the compound ahead of its results:

| SMILES | Ki [1] [µM] | inhibition [2] [%] | inhibition [3] [%] | Ki [4] [µM] | IC50 [5] [µM] | IC50 [6] [µM] | IC50 [7] [µM] | Ki [9] [µM] | selectivity ratio [8] |
| --- | --- | --- | --- | --- | --- | --- | --- | --- | --- |
| O=C(O)CC1(C(=O)NCc2nccs2)Cc2ccccc2C1 | 0.61 | 65 | 55 | > 57 | – | – | – | – | – |
| CC(NC(=O)CC1(C(=O)O)Cc2ccccc2C1)c1cc2ccccc2o1 (racemic) | 14.8 | 22 | – | > 57 | – | – | – | – | – |
| NC(=O)[C@H](Cc1ccc(O)cc1)NC(=O)[C@H](Cc1ccccc1)NC(=O)CS | – | – | – | – | – | – | – | 0.041 | – |
| O=C(CC1(C(=O)O)Cc2ccccc2C1)NCc1ccc2ccccc2n1 | 76.2 | 7 | – | – | – | – | – | – | – |
| Cc1ccc2oc(CNC(=O)CC3(C(=O)O)Cc4ccccc4C3)cc2c1 | > 92 | 2 | – | > 57 | – | – | – | – | – |
| C[C@@H](NC(=O)C1(CC(=O)O)Cc2ccccc2C1)c1cc2ccccc2o1 | 2.27 | 44 | 33 | > 57 | – | – | – | – | – |
| Cc1ccc2oc(CNC(=O)C3(CC(=O)O)Cc4ccccc4C3)cc2c1 | 0.45 | 60 | – | > 57 | – | – | – | – | – |
| Cc1ccccc1OCC(=O)N(CCC(=O)O)Cc1cccc(F)c1F | 6.87 | – | – | > 57 | – | – | – | – | – |
| Cn1cc(CNC(=O)C2(CC(=O)O)Cc3ccccc3C2)cn1 | 4.04 | 42 | – | > 57 | – | – | – | – | – |
| Cn1cc(CNC(=O)CC2(C(=O)O)Cc3ccccc3C2)cn1 | > 92 | 8 | – | > 57 | – | – | – | – | – |
| Cc1cc(Br)ccc1C(=O)NC1=NC(=O)CN1 | 18.1 | – | – | > 57 | – | – | – | – | – |
| C[C@H](NC(=O)C1(CC(=O)O)Cc2ccccc2C1)c1cc2ccccc2o1 | 3.21 | 47 | 37 | > 57 | – | – | – | – | – |
